# Kir21 inh: Kir2.1 (mouse) channel inhibition; HEK293-Kir2.1, FluxOR thallium flux fluorescence; hits give low values; B-score at 10 µM; actives 0.85% (n = 310,000); AID 1672;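 active = fluorescence ratio B-score at or below minus 3 SD of library scores, with starting-brightness B-score within 2 SD, cut at about -4.2 in these data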;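 note: channel flux triggered by added potassium and thallium sulfate stimulus; B-score of peak minus minimum fluorescence over baseline after thallium stimulus; more negative B-score means stronger Kir2.1 block with less thallium influx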
# KCNK9 block: blocks the human KCNK9 two-pore domain potassium channel. Q9NPC2. HEK293 KCNK9, FluxOR thallium flux fluorescence; hits give low values. B-score at 10 µM. actives 1.2% (n = 310,000);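 active = ratio B-score over 3 SD below the library mean, with starting fluorescence within 5 SD of its mean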;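 note: negative B-score means less thallium flux so channel inhibition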
# KCNK3 inh: human KCNK3 channel inhibition, primary screen. O14649. CHO-KCNK3 thallium flux, FluxOR fluorescence; hits give low values. B-score at 10 µM. actives 0.84% (n = 340,000);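 active = B-score under library mean minus 4 SD, starting fluorescence ratio at most library mean plus 5 SD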;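 note: more negative B-score means stronger inhibition of thallium flux through KCNK3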
# hERG rescue: hERG (human) protection from proarrhythmic block; actives 0.51% (n = 310,000); activation (rescue from dofetilide block), less the hit threshold, % at 10 µM; CHO-hERG, FluxOR thallium flux, dofetilide IC70 present; AID 1511; Q12809;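 active = activation above the mean of controls blocked by dofetilide plus 5 SD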;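 note: thallium influx through hERG after potassium depolarization seen as dye fluorescence rise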
# Target sequence (Q12809 whole entry, looked up): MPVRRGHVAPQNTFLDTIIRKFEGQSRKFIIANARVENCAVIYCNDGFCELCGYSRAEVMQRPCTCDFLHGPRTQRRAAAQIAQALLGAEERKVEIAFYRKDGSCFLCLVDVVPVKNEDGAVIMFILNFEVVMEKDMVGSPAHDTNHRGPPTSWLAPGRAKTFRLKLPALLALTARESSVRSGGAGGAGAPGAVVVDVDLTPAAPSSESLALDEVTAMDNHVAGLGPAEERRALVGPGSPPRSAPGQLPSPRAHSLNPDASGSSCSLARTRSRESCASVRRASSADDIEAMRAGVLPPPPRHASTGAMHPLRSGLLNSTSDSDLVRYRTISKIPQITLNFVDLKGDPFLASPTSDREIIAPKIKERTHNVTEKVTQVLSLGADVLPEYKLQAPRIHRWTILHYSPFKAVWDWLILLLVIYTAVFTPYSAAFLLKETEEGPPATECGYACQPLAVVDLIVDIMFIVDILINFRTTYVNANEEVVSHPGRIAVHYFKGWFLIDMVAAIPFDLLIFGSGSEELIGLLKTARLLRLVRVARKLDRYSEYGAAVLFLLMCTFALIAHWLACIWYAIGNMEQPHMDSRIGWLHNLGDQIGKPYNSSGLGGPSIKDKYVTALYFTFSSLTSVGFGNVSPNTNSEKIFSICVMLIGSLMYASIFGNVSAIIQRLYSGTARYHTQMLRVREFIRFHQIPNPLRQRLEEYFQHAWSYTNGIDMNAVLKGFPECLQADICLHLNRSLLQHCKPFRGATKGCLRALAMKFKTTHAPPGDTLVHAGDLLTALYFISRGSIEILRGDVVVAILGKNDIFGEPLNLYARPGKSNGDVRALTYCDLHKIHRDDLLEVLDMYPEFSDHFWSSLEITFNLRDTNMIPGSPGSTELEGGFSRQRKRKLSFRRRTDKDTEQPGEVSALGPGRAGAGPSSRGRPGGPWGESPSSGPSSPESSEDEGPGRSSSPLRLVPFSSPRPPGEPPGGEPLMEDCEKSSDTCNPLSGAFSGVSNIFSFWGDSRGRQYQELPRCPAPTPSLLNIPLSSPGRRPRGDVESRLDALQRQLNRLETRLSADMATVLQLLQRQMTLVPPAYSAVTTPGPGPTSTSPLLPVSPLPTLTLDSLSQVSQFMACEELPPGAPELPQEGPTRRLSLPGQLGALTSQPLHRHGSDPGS
# KCNQ1 inh: human KCNQ1 channel inhibition; CHO-K1 KCNQ1, FluxOR thallium flux fluorescence; hits give high values; B-score at 10 µM; actives 1.3% (n = 310,000); AID 2642;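 active = compounds whose thallium flux B-score, printed positive for inhibition, exceeds three library SD while starting fluorescence stays within three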;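 note: channel opened by potassium depolarization with thallium stimulus after 20 min compound exposure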
# KCNQ1 pot: potentiates or activates the human KCNQ1 potassium channel | actives 0.35% (n = 310,000) | B-score at 10 µM | CHO-K1 KCNQ1, thallium flux FluxOR fluorescence; hits give high values;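 active = fluorescence ratio B-score, a plate-corrected score, at least three library SD, with initial intensity B-score within 5 SD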
#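 Material: CHO-K1 cells stably expressing KCNQ1. Medium: assay buffer for compound exposure, DMSO matched across wells. Reagent: K+/Tl+ depolarizing stimulus. Compound dosing: single-concentration screen. Times: 37 °C overnight plating, 90-min dark dye load, 20-min compound pretreatment. Technique: FluxOR Tl+ flux fluorescence.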
# Numbers without * were called inactive; i = inactive; · = not tested or not shown. Only some compounds are listed: those with a hit (about 3.7% of all), similar ones and a draw of the others.
SMILES,Kir21 inh,KCNK9 block,KCNK3 inh,hERG rescue,KCNQ1 inh,KCNQ1 pot
Cc1cc(Cl)c(S(=O)(=O)N2CCN(c3ccc(F)cc3)CC2)cc1OCC(=O)NC1CCCCC1,-0.77,i,i,-3,i,i
CC(C)(C)N1C(=O)[C@H]2[C@@H](c3ccc(Br)cc3)N3C(=O)N(c4cccc(Br)c4)C(=O)[C@@]3(Cc3ccccc3)[C@H]2C1=O,-1,-6.9*,i,-4,i,i
COC1c2ccccc2C(=O)N1Cc1ccc(F)cc1 (configuration not stated),-0.6,i,i,-11,i,i
O=C(NCc1ccccn1)c1ccccc1OCc1ccc(F)cc1,-1.1,i,i,-17,i,i
CN(CCc1cnn(C)c1)Cc1cn[nH]c1-c1ccc(-c2ccccc2)cc1,0.03,i,i,-4,i,i
NS(=O)(=O)c1ccc(NC(=S)Nc2ccc(OCc3ccccc3)cc2)cc1,2.5,i,i,-4,i,30*
COc1cc2oc3ccccc3c2cc1N(CC(=O)N1CCCCC1)S(=O)(=O)c1ccc(C)cc1,-0.24,i,i,-10,i,i
COc1ccc(N(CC(=O)Nc2cccnc2)S(=O)(=O)c2ccccc2)cc1Cl,-0.32,i,i,-10,i,i
CCCCCCn1c2c(c(=N)c3c1CCC3)CCC2,-0.68,i,i,-26,6*,i
OCC1(CCOc2ccccc2)CCN(Cc2cc(Cl)ccc2O)CC1,-4.6*,i,i,-8,i,i
COC(=O)[C@@]1(Cc2ccc(F)cc2)[C@H]2c3cc(C(=O)N(C)C)n(Cc4ccc(OC)c(OC)c4)c3C[C@H]2CN1C(=O)c1ccccc1,0.47,i,·,-9,i,i
CCCCCOC(=O)Cn1c(=O)oc2ccccc21,-0.89,i,i,-14,i,i
CCN(Cc1ccccc1)C(=O)CSc1nc(C)cc(C)c1C#N,-4.7*,i,i,-11,i,i
CC(NC(=O)Nc1ccc(Cl)cc1)C1CCCO1 (configuration not stated),-0.34,i,i,-3,i,i
C(=C\c1ccccc1)/CSc1nnc(-c2ccccc2)n1Cc1ccco1,-5.4*,i,i,-11,i,i
O=C(/C=C/c1cccnc1)c1ccc(F)c(F)c1,-5.3*,i,i,-9,i,i
c1ccc(-c2csc(N3CCCCCC3)n2)cc1,1.4,i,i,-5,i,i
CC(NC(=O)C1CCC1)c1ccc(Br)cc1 (configuration not stated),-0.27,i,i,-1,i,i
Cc1ccc(S(=O)(=O)NCc2c(-c3ccccc3)noc2C)cc1,-4.3*,i,i,-10,i,i
COc1cccc(/C=N/n2c(SC)nnc2-c2ccccc2)c1O,1.7,i,i,2,i,15*
COc1ccc(C(=O)/C(C#N)=N/Nc2ccc([N+](=O)[O-])cc2)cc1,4.3,i,i,-10,6*,i
CC(C)N(Cc1ccccc1)C(=O)COC(=O)c1cc[n+]([O-])cc1,·,·,i,·,·,·
COc1ccccc1C1CN(c2ccc(F)cc2F)N=C1c1cccs1 (configuration not stated),-0.27,-7.4*,i,-4,i,i
O=C(/C=C/c1ccc2c(c1)OCO2)c1cccnc1,-5.2*,i,i,-7,i,i
CCOC(=O)c1cnc2c(OC)cccc2c1Oc1ccccc1,-7.9*,i,i,-7,i,i
SMILES,Kir21 inh,KCNK9 block,KCNK3 inh,hERG rescue,KCNQ1 inh,KCNQ1 pot
Cn1c(=O)c2c(ncn2CC(=O)OCC(=O)c2ccc(F)c(F)c2)n(C)c1=O,0.03,i,i,-3,i,i
N#CC1=C(N)Oc2cc(O)c(Cl)cc2C1c1ccccc1F (configuration not stated),-14,i,i,-46,14*,i
CCOC(=O)c1c(NC(=O)CSc2nnnn2-c2ccc3c(c2)OCO3)sc(C)c1C,0.24,i,i,-6,i,i
COc1cc(C)ccc1OCCCOc1ccccc1Br,-2,i,i,-4,i,i
COc1cccc(CNC(=O)CCC2CCCN(Cc3cc4ccccc4o3)C2)c1 (configuration not stated),0.83,i,i,-12,i,i
Cc1ccc(NC(=O)O/N=C/c2ccc(N(C)C)cc2)cc1,-0.21,i,i,-4,i,i
